{"source": "ChEMBL document CHEMBL1275561", "about": "“In vitro activities of doripenem, a new broad-spectrum carbapenem, against recently collected clinical anaerobic isolates, with emphasis on the Bacteroides fragilis group” (2008)", "format_in_all_cases": "functional", "key": {"Bacteroides caccae": {"test_system": "Bacteroides caccae", "test": "Antimicrobial activity against Bacteroides caccae assessed as resistant isolates by agar dilution method", "summary_of_the_method": "(§1)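 CLSI agar dilution on enriched brucella agar (5% lysed defibrinated sheep blood, 1 μg/ml vitamin K1), plates made on test day. Log-phase inocula adjusted to 0.5 McFarland; about 10^5 CFU/spot by Steers replicator. Incubated anaerobically at 37°C for 48 h. MIC was the lowest concentration giving a marked change in growth versus the drug-free control plate. Resistance rates used CLSI anaerobe breakpoints. Controls were B. fragilis ATCC 25285 and B. thetaiotaomicron ATCC 29741.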"}, "[1]": {"test_system": "Peptoniphilus asaccharolyticus", "test": "Antimicrobial activity against Peptoniphilus asaccharolyticus assessed as resistant isolates by agar dilution method", "details": "pooled result: one value given for 4 cell lines, strains, targets or settings", "summary_of_the_method": "(§2)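 Agar dilution following CLSI on brucella agar with 5% lysed defibrinated sheep blood and 1 μg/ml vitamin K1, plates made on test day. Log-phase cells at 0.5 McFarland, about 10^5 CFU/spot by Steers replicator, 48 h anaerobic at 37°C. MIC read as the lowest concentration causing a marked growth change versus control. Resistance counted by CLSI anaerobe breakpoints. Eubacterium lentum ATCC 43055 served as control.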"}, "Bacteroides fragilis": {"test_system": "Bacteroides fragilis", "test": "Antimicrobial activity against Bacteroides fragilis assessed as resistant isolates by agar dilution method", "summary_of_the_method": "as §1"}, "[2]": {"test_system": "Bacteroides thetaiotaomicron", "test": "Antimicrobial activity against Bacteroides thetaiotaomicron assessed as resistant isolates by agar dilution method", "summary_of_the_method": "as §1"}, "Parvimonas micra": {"test_system": "Parvimonas micra", "test": "Antimicrobial activity against Micromonas micros by agar dilution method in presence of beta-lactamase inhibitor Tazobactam", "summary_of_the_method": "(§3)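 Gram-positive anaerobes were tested by CLSI agar dilution on brucella agar enriched with 5% lysed defibrinated sheep blood and 1 μg/ml vitamin K1. Inoculum was log-phase growth at 0.5 McFarland, about 10^5 CFU/spot by replicator. Incubation was anaerobic, 37°C, 48 h. MIC was the lowest concentration with a marked growth change versus the drug-free plate. Eubacterium lentum ATCC 43055 was the control, and tests were repeated if it fell outside the CLSI range.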"}, "Anaerococcus prevotii": {"test_system": "Anaerococcus prevotii", "test": "Antimicrobial activity against Anaerococcus prevotii by agar dilution method in presence of beta-lactamase inhibitor Tazobactam", "summary_of_the_method": "as §3"}, "[Clostridium] innocuum": {"test_system": "[Clostridium] innocuum", "test": "Antimicrobial activity against Clostridium innocuum assessed as resistant isolates by agar dilution method", "details": "pooled result: one value given for 4 cell lines, strains, targets or settings"}, "Cutibacterium acnes [3]": {"test_system": "Cutibacterium acnes", "test": "Antimicrobial activity against Propionibacterium acnes by agar dilution method in presence of beta-lactamase inhibitor Tazobactam", "summary_of_the_method": "(§4)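 Log-phase isolates were adjusted to 0.5 McFarland, and about 10^5 CFU/spot was delivered by Steers replicator. Plates were incubated anaerobically at 37°C for 48 h. MIC was the lowest concentration giving a marked growth change versus the control plate. Eubacterium lentum ATCC 43055 was the QC strain, with repeats when out of range.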"}, "Phocaeicola vulgatus": {"test_system": "Phocaeicola vulgatus", "test": "Antimicrobial activity against Bacteroides vulgatus assessed as resistant isolates by agar dilution method", "summary_of_the_method": "as §1"}, "Finegoldia magna [4]": {"test_system": "Finegoldia magna", "test": "Antimicrobial activity against Finegoldia magna by agar dilution method in presence of beta-lactamase inhibitor Tazobactam", "summary_of_the_method": "as §3"}, "Propionibacterium [5]": {"test_system": "Propionibacterium", "test": "Antimicrobial activity against Propionibacterium sp. assessed as resistant isolates by agar dilution method", "summary_of_the_method": "as §2"}, "Finegoldia magna [6]": {"test_system": "Finegoldia magna", "test": "Antimicrobial activity against Finegoldia magna assessed as resistant isolates by agar dilution method", "summary_of_the_method": "as §2"}, "Peptostreptococcus sp.": {"test_system": "Peptostreptococcus sp.", "test": "Antimicrobial activity against Peptostreptococcus sp. by agar dilution method in presence of beta-lactamase inhibitor Tazobactam", "summary_of_the_method": "as §4"}, "Bacteroides nordii": {"test_system": "Bacteroides nordii", "test": "Antimicrobial activity against Bacteroides nordii assessed as resistant isolates by agar dilution method", "summary_of_the_method": "as §1"}, "Cutibacterium acnes [7]": {"test_system": "Cutibacterium acnes", "test": "Antimicrobial activity against Propionibacterium acnes assessed as resistant isolates by agar dilution method", "summary_of_the_method": "as §2"}, "Bacteroides eggerthii": {"test_system": "Bacteroides eggerthii", "test": "Antimicrobial activity against Bacteroides eggerthii assessed as resistant isolates by agar dilution method", "summary_of_the_method": "as §1"}, "Parabacteroides merdae": {"test_system": "Parabacteroides merdae", "test": "Antimicrobial activity against Bacteroides merdae assessed as resistant isolates by agar dilution method", "summary_of_the_method": "as §1"}, "Clostridioides difficile": {"test_system": "Clostridioides difficile", "test": "Antimicrobial activity against Clostridium difficile by agar dilution method in presence of beta-lactamase inhibitor Tazobactam", "summary_of_the_method": "as §3"}, "[8]": {"test_system": "Parabacteroides distasonis", "test": "Antimicrobial activity against Bacteroides distasonis assessed as resistant isolates by agar dilution method", "summary_of_the_method": "as §1"}, "[9]": {"test_system": "Peptoniphilus asaccharolyticus", "test": "Antimicrobial activity against Peptoniphilus asaccharolyticus by agar dilution method in presence of beta-lactamase inhibitor Tazobactam", "summary_of_the_method": "as §3"}, "Propionibacterium [10]": {"test_system": "Propionibacterium", "test": "Antimicrobial activity against Propionibacterium sp. by agar dilution method in presence of beta-lactamase inhibitor Tazobactam", "summary_of_the_method": "as §4"}, "Bacteroides uniformis": {"test_system": "Bacteroides uniformis", "test": "Antimicrobial activity against Bacteroides uniformis assessed as resistant isolates by agar dilution method", "summary_of_the_method": "as §1"}, "Bacteroides ovatus": {"test_system": "Bacteroides ovatus", "test": "Antimicrobial activity against Bacteroides ovatus assessed as resistant isolates by agar dilution method", "summary_of_the_method": "as §1"}}, "note": "“And” between values parts separate entries of the source, which are not always exact repeats. Equal entries are not always repeated."}
{"smiles": "CCN1CCN(C(=O)N[C@@H](C(=O)N[C@@H]2C(=O)N3[C@@H]2SC(C)(C)[C@@H]3C(=O)O)c2ccccc2)C(=O)C1=O", "note": "[PIPERACILLIN]", "values": [{"measurement": "Activity", "setting": "Bacteroides caccae", "value": 0, "unit": "%"}, {"measurement": "Activity", "setting": "[1]", "value": 0, "unit": "%"}, {"measurement": "Activity", "setting": "Bacteroides fragilis", "value": 1, "unit": "%"}, {"measurement": "Activity", "setting": "[2]", "value": 1.3, "unit": "%"}, {"measurement": "MIC", "setting": "Parvimonas micra", "value": 0.5, "unit": "µg/mL"}, {"measurement": "MIC", "setting": "Parvimonas micra; Parvimonas micra, read-out: MIC", "value": 0.5, "unit": "µg/mL"}, {"measurement": "MIC", "setting": "Anaerococcus prevotii", "value": 0.5, "unit": "µg/mL"}, {"measurement": "MIC", "setting": "Anaerococcus prevotii; Anaerococcus prevotii, read-out: MIC", "value": 0.5, "unit": "µg/mL"}, {"measurement": "Activity", "setting": "[Clostridium] innocuum", "value": 5.6, "unit": "%"}, {"measurement": "MIC", "setting": "Cutibacterium acnes [3]", "value": "0.25 µg/mL and 0.5 µg/mL"}, {"measurement": "MIC", "setting": "Cutibacterium acnes [3]; Cutibacterium acnes, read-out: MIC", "value": 0.25, "unit": "µg/mL"}, {"measurement": "Activity", "setting": "Phocaeicola vulgatus", "value": 0, "unit": "%"}, {"measurement": "MIC", "setting": "Finegoldia magna [4]", "value": 0.5, "unit": "µg/mL"}, {"measurement": "MIC", "setting": "Finegoldia magna [4]; Finegoldia magna, read-out: MIC", "value": 0.5, "unit": "µg/mL"}, {"measurement": "Activity", "setting": "Propionibacterium [5]", "value": 0, "unit": "%"}, {"measurement": "Activity", "setting": "Finegoldia magna [6]", "value": 0, "unit": "%"}, {"measurement": "MIC", "setting": "Peptostreptococcus sp.", "value": 0.5, "unit": "µg/mL"}, {"measurement": "MIC", "setting": "Peptostreptococcus sp.; Peptostreptococcus sp., read-out: MIC", "value": 0.5, "unit": "µg/mL"}, {"measurement": "Activity", "setting": "Bacteroides nordii", "value": 0, "unit": "%"}, {"measurement": "Activity", "setting": "Cutibacterium acnes [7]", "value": 0, "unit": "%"}, {"measurement": "Activity", "setting": "Bacteroides eggerthii", "value": 0, "unit": "%"}, {"measurement": "Activity", "setting": "Parabacteroides merdae", "value": 0, "unit": "%"}, {"measurement": "MIC", "setting": "Clostridioides difficile", "value": 2, "unit": "µg/mL"}, {"measurement": "Activity", "setting": "[8]", "value": 0, "unit": "%"}, {"measurement": "MIC", "setting": "[9]", "value": 0.5, "unit": "µg/mL"}, {"measurement": "MIC", "setting": "[9]; Peptoniphilus asaccharolyticus, read-out: MIC", "value": 0.5, "unit": "µg/mL"}, {"measurement": "MIC", "setting": "Propionibacterium [10]", "value": "0.25 µg/mL and 0.5 µg/mL"}, {"measurement": "MIC", "setting": "Propionibacterium [10]; Propionibacterium, read-out: MIC", "value": 0.25, "unit": "µg/mL"}, {"measurement": "Activity", "setting": "Bacteroides uniformis", "value": 0, "unit": "%"}, {"measurement": "Activity", "setting": "Bacteroides ovatus", "value": 0, "unit": "%"}]}
